pIC50: −log10 of the molar value.
Tests used:
[1] = system: HeLa; test: Antiproliferative activity against human HeLa cells after 48 hrs by MTT assay; assay type: functional, cell-based
Summary of the method: (§1)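 Cells in DMEM/10% FBS pre-incubated 24 h at 37 °C, then compound-treated 48 h (10 mM DMSO stock diluted in medium). MTT (10 µL of 5 mg/mL) added for 4 h; formazan dissolved in DMSO, absorbance read at 570 nm. IC50 = 50% inhibitory concentration, mean of three individual experiments.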

[2] = system: MCF7; test: Antiproliferative activity against human MCF7 cells after 48 hrs by MTT assay; assay type: functional, cell-based; conditions: MCF7, 48 h; summary of the method: as §1
[3] = system: DU-145; test: Antiproliferative activity against human DU145 cells after 48 hrs by MTT assay; assay type: functional, cell-based; conditions: DU-145, 48 h; summary of the method: as §1
[4] = system: A549; test: Antiproliferative activity against human A549 cells after 48 hrs by MTT assay; assay type: functional, cell-based; conditions: A549, 48 h; summary of the method: as §1
[5] = system: HepG2; test: Antiproliferative activity against human HepG2 cells after 48 hrs by MTT assay; assay type: functional, cell-based; conditions: HepG2, 48 h; summary of the method: as §1
[6] = system: HT-29; test: Antiproliferative activity against human HT-29 cells after 48 hrs by MTT assay; assay type: functional, cell-based; conditions: HT-29, 48 h; summary of the method: as §1
[7] = system: NIH3T3; test: Antiproliferative activity against mouse NIH/3T3 cells after 48 hrs by MTT assay; assay type: cell-based; conditions: NIH3T3, 48 h; summary of the method: as §1

SMILES	pIC50 [1]	pIC50 [2]	pIC50 [3]	pIC50 [4]	pIC50 [5]	pIC50 [6]	pIC50 [7]
COc1cc([C@@H]2c3cc4c(cc3C(NC(=O)c3cn(Cc5ccc(Cl)cc5)nn3)[C@H]3COC(=O)[C@H]23)OCO4)cc(OC)c1OC (single isomer, unassigned)	5.45	5.28	5.63	5.09	5.45	4.63	4.09
COc1ccc(Cn2cc(C(=O)NC3c4cc5c(cc4[C@@H](c4cc(OC)c(OC)c(OC)c4)[C@H]4C(=O)OC[C@H]34)OCO5)nn2)cc1 (single isomer, unassigned)	5.46	5.48	5.75	5.24	5.71	4.76	4.17
COc1cc([C@@H]2c3cc4c(cc3C(NC(=O)c3cn(-c5ccccc5)nn3)[C@H]3COC(=O)[C@H]23)OCO4)cc(OC)c1OC (single isomer, unassigned)	5.61	5.84	5.88	5.74	5.71	5.27	4.27
COc1cc([C@@H]2c3cc4c(cc3C(NC(=O)c3cn(Cc5ccccc5)nn3)[C@H]3COC(=O)[C@H]23)OCO4)cc(OC)c1OC (single isomer, unassigned)	4.73	4.86	4.77	4.88	4.88	4.72	4.17
COc1cc([C@@H]2c3cc4c(cc3C(NC(=O)c3cn(Cc5cccc(Oc6ccccc6)c5)nn3)[C@H]3COC(=O)[C@H]23)OCO4)cc(OC)c1OC (single isomer, unassigned)	4.64	5.36	5.25	5.06	5.18	4.39	4.05
COc1cc(OC)cc(-n2cc(C(=O)NC3c4cc5c(cc4[C@@H](c4cc(OC)c(OC)c(OC)c4)[C@H]4C(=O)OC[C@H]34)OCO5)nn2)c1 (single isomer, unassigned)	4.77	5.06	4.93	4.75	4.86	4.71	4.11
COc1cc(Cn2cc(C(=O)NC3c4cc5c(cc4[C@@H](c4cc(OC)c(OC)c(OC)c4)[C@H]4C(=O)OC[C@H]34)OCO5)nn2)cc(OC)c1OC (single isomer, unassigned)	4.99	5.13	5.07	4.83	6.02	5.07	4.21
COc1cccc(Cn2cc(C(=O)NC3c4cc5c(cc4[C@@H](c4cc(OC)c(OC)c(OC)c4)[C@H]4C(=O)OC[C@H]34)OCO5)nn2)c1 (single isomer, unassigned)	4.65	5.11	4.91	4.67	5.01	4.50	4.13
COc1cc([C@@H]2c3cc4c(cc3C(NC(=O)c3cn(Cc5ccc(F)cc5)nn3)[C@H]3COC(=O)[C@H]23)OCO4)cc(OC)c1OC (single isomer, unassigned)	4.54	4.72	4.64	4.12	4.47	4.11	4.04
COc1cc([C@@H]2c3cc4c(cc3C(NC(=O)c3cn(-c5ccc(F)cc5)nn3)[C@H]3COC(=O)[C@H]23)OCO4)cc(OC)c1OC (single isomer, unassigned)	4.10	5.17	5.02	4.85	4.96	4.86	4.01
COc1cc([C@@H]2c3cc4c(cc3C(NC(=O)c3cn(Cc5ccc6c(c5)OCO6)nn3)[C@H]3COC(=O)[C@H]23)OCO4)cc(OC)c1OC (single isomer, unassigned)	4.48	4.46	4.56	4.46	4.58	4.44	4.16
COc1cc(Cn2cc(C(=O)NC3c4cc5c(cc4[C@@H](c4cc(OC)c(OC)c(OC)c4)[C@H]4C(=O)OC[C@H]34)OCO5)nn2)cc(OC)c1 (single isomer, unassigned)	4.59	4.86	4.83	4.49	4.85	4.56	4.09
COc1ccc(Cn2cc(C(=O)NC3c4cc5c(cc4[C@@H](c4cc(OC)c(OC)c(OC)c4)[C@H]4C(=O)OC[C@H]34)OCO5)nn2)cc1OC (single isomer, unassigned)	4.91	4.91	4.87	4.71	4.90	4.87	4.08
COc1cc([C@@H]2c3cc4c(cc3C(NC(=O)c3cn(-c5ccc6c(c5)OCO6)nn3)[C@H]3COC(=O)[C@H]23)OCO4)cc(OC)c1OC (single isomer, unassigned)	4.32	5.12	5.05	6.01	5.00	4.75	4.17
COc1cc([C@@H]2c3cc4c(cc3C(NC(=O)c3cn(-c5cc(OC)c(OC)c(OC)c5)nn3)[C@H]3COC(=O)[C@H]23)OCO4)cc(OC)c1OC (single isomer, unassigned)	4.99	5.13	5.07	4.83	6.02	5.07	4.10
COc1cc([C@@H]2c3cc4c(cc3C(NC(=O)c3cn(Cc5ccc(C(F)(F)F)cc5)nn3)[C@H]3COC(=O)[C@H]23)OCO4)cc(OC)c1OC (single isomer, unassigned)	4.57	4.66	4.48	4.56	4.69	4.18	4.12
COc1ccc(-n2cc(C(=O)NC3c4cc5c(cc4[C@@H](c4cc(OC)c(OC)c(OC)c4)[C@H]4C(=O)OC[C@H]34)OCO5)nn2)cc1OC (single isomer, unassigned)	4.73	5.09	4.84	4.92	4.93	4.82	4.18
COc1cc([C@@H]2c3cc4c(cc3[C@H](O)[C@H]3COC(=O)[C@H]23)OCO4)cc(OC)c1OC [PODOFILOX]	5.46	5.51	5.38	5.34	5.18	5.32	–

Source: ChEMBL document CHEMBL4251626, “4β-amidotriazole linked podophyllotoxin congeners: DNA topoisomerase-IIα inhibition and potential anticancer agents for prostate cancer” (Eur J Med Chem, 2018)
